CAL PDZ FP-1: CAL PDZ peptide-binding inhibitors, primary screen, biochemical, fluorescence polarization, Cer-tagged CAL PDZ, HTS; Golgi-associated PDZ and coiled-coil motif-containing protein (Homo sapiens), Q9HD26; purified CAL PDZ, TMR-peptide fluorescence polarization, 1 h; inhibition, % at 20 µM; actives 0.02% (n = 330,000);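 active = highest replicate inhibition of at least 40%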;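 note: plate controls were DMSO neutral control wells for no effect and unlabeled competitor peptide control wells for full effect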
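Read-out basis: mP drop reported as inhibition | Assay system: Tagged CAL PDZ protein CerCALP, purified | Benchmarks: Unlabelled peptide for full inhibition, DMSO wells as neutral | Schedule: 1 h incubation at room temperature before polarization reading | Buffer or medium: Sodium phosphate/NaCl buffer pH 7.4 with TCEP, IgG, Thesit | Doses: Single point, 20 µM | Measured by: Fluorescence polarization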
DYRK1A inh: rat Dyrk1A kinase inhibitors, primary screen, biochemical, single point, plate reader. actives 0.43% (n = 310,000). ADP-Glo luminescence, NFATc1 peptide. Dual specificity tyrosine-phosphorylation-regulated kinase 1A (Rattus norvegicus), Q63470. inhibition, % at 12.5 µM; in the data active = inhibition above about 50%;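 note: plate controls were vehicle with enzyme for no effect and no enzyme for full effect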
ARNT TACC3 PPI: disruptors of ARNT/TACC3 protein interaction, primary screen, biochemical, AlphaScreen, single concentration; Transforming acidic coiled-coil-containing protein 3 (Homo sapiens), Q9Y6A5; AlphaScreen His-ARNT PAS-B/GST-TACC3 binding, luminescence; TACC3 fragment carries E629A point mutation; inhibition, % at 9.99 µM; actives 0.66% (n = 390,000); AID 623870, 2012;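 active = mean inhibition of replicates at least 50% and at least half of replicates each reaching 50%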;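 note: 0% = complete ARNT plus TACC3 wells and 100% = ARNT alone without TACC3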
CAL PDZ FP-2: untagged CAL PDZ binding inhibitors, primary screen, biochemical, fluorescence polarization, HTS; Golgi-associated PDZ and coiled-coil motif-containing protein (Homo sapiens), Q9HD26; inhibition, % at 24.9 µM; purified CAL PDZ, TMR-peptide fluorescence polarization, 1 h; actives 0.92% (n = 300,000); AID 602252, 2012;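 active = mean inhibition of at least 30% with at least half of replicates also reaching 30%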;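 note: 0% = DMSO neutral control and 100% = excess unlabeled competitor peptide PRC23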
ADP-Glo artifact: ADP-Glo luciferase interference without Dyrk1A, dose response, artefact control for Dyrk1A inhibitor project, biochemical, luminescence, cherry-pick, set 02; AC50, µM (doses to about 12 µM), for the others: at the highest dose activity change, negative = inhibition; ADP-Glo luciferase artifact assay, no Dyrk1A; shares compounds with DYRK1A inh; 1,300 tested, under 10 active;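 active = fitted half-maximal dose AC50 no more than ten times the top valid tested dose, with luminescence dropping as dose rises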
Numbers without * were called inactive; . = no result given. The list is not random: actives were taken first. Their share in the collection is about 1.4%.

SMILES | CAL PDZ FP-1 | DYRK1A inh | ARNT TACC3 PPI | CAL PDZ FP-2 | ADP-Glo artifact
O=C(O)COc1ccc(/C=C/c2nc3ccc([N+](=O)[O-])cc3s2)cc1 | -1.5 | 87.3* | 0.5 | -2.1 | 7.6%
O=c1oc2c(-c3cccc(F)c3)cc(O)cc2s1 | -1.0 | 65.3* | 16.3 | 3.9 | 9.8%
COC(=O)[C@@H]1[C@@H](CO)[C@@H]2Cn3c(ccc(-c4cccc(C(=O)N(C)C)c4)c3=O)[C@@H]2N1C | . | . | -8.1 | . | .
C[C@H]1CN([C@@H](C)CO)C(=O)c2cc(C#Cc3ccccc3F)cnc2O[C@@H]1CN(C)C | . | . | 4.6 | . | .
OC(CNCC1CCCO1)Cn1c2ccccc2c2ccccc21 (configuration not stated) | -0.7 | 0.1 | 3.3 | -48.7 | .
Cc1ccc2nc(NC(=O)CCCC(=O)O)sc2c1 | -0.9 | 61.8* | 2.4 | 1.7 | 9.1%
Cc1ccc(S(=O)(=O)/N=C2\C=C(Nc3cccc(C(=O)O)c3)C(=O)c3ccccc32)cc1 | -4.0 | 50.8* | . | -3.4 | 8.1%
CSc1nc(O)c(/C=C2\C=Nc3ccccc32)[nH]1 | -1.2 | 57.3* | -9.7 | -5.6 | 8.3%
COc1ccc(/C=C/C(=O)O)cc1 | 0.1 | 62.2* | . | 4.5 | 6.1%
CCN(CC)CCNc1ccc(C)c2sc3ccc(O)cc3c(=O)c12 | 5.1 | 39.9 | 27.6 | 5.0 | .
COc1ccc2nc(C)c3c(c2c1)OC(C(C)(Cl)Br)C3 (configuration not stated) | -2.7 | 79.1* | -2.5 | -4.9 | 9.8%
CCn1c2ccccc2c2nc3cc(C(=O)O)ccc3nc21 | -2.9 | 62.0* | . | -4.5 | 10.0%
Cc1noc(C)c1NC(=O)N(C)C[C@H]1Oc2ccc(NS(=O)(=O)c3ccc(F)cc3)cc2CC(=O)N([C@@H](C)CO)C[C@H]1C | . | . | -7.8 | . | .
Cc1ccc(CNC(=S)N2CCOCC2)cc1 | 0.1 | -2.1 | 1.9 | . | .
O=C1NC(=S)SC1=Cc1cc(Br)ccc1O | -1.1 | 83.7* | 6.2 | -7.2 | 13.1%
Cc1cccc(OCC(=O)Nc2nc3ccc([N+](=O)[O-])cc3s2)c1 | -0.3 | 63.6* | . | -3.6 | 5.7%
COc1cc(/C=C/C(=O)O)cc(OC)c1 | 0.4 | 11.0 | 29.4 | -13.4 | .
O=C(COC(=O)c1cccs1)c1ccc2ccccc2c1 | -3.3 | 50.7* | -5.4 | -3.6 | 7.4%
COc1ccc(S(=O)(=O)N(C)C[C@H]2Oc3ccc(NC(=O)C4CC4)cc3CC(=O)N([C@@H](C)CO)C[C@H]2C)cc1 | . | . | -6.6 | . | .
O=C(Nc1nc2ccc([N+](=O)[O-])cc2s1)C1CCCO1 (configuration not stated) | -1.7 | 65.9* | -0.6 | -1.8 | 7.8%
NC(=O)c1c(NC(=O)c2ccc(N3C(=O)CCC3=O)cc2)sc2c1CCCC2 | -0.3 | 59.8* | 35.6 | -5.8 | 12.7%
CC1CCc2sc(NC(=O)c3ccc(N4C(=O)CCC4=O)cc3)c(C(N)=O)c2C1 (configuration not stated) | -0.3 | 13.8 | -2.1 | -0.8 | .
Cc1nc2ccc3[nH]snc3c2n1 | -0.5 | 55.1* | 3.7 | . | 6.9%
COc1ccc(-c2ccc(C(c3c(C)[nH][nH]c3=O)c3c(C)[nH][nH]c3=O)o2)c([N+](=O)[O-])c1 | 0.3 | 2.5 | 4.2 | 4.8 | .
c1ccc2c3c([nH]c2c1)-c1[nH]ncc1CC3 | -1.7 | 55.7* | 18.4 | -4.8 | 9.8%
SMILES | CAL PDZ FP-1 | DYRK1A inh | ARNT TACC3 PPI | CAL PDZ FP-2 | ADP-Glo artifact
Fc1ccccc1/C=N/Nc1ncnc2nc[nH]c12 | -1.9 | 55.0* | 12.4 | -3.9 | 5.3%
C[C@@H]1CCCCO[C@H](CN(C)Cc2ccc(C(F)(F)F)cc2)[C@@H](C)CN([C@@H](C)CO)C(=O)c2cc(NS(=O)(=O)c3ccccc3)ccc2O1 | . | . | 6.4 | . | .
CCC(C)c1c(NS(=O)(=O)c2ccc(C)cc2)o[nH]c1=O (configuration not stated) | -1.2 | -3.2 | 11.0 | . | .
COc1ccc(NC(=O)N(C)C[C@@H]2Oc3ccc(NS(=O)(=O)c4ccc(F)cc4)cc3C(=O)N([C@@H](C)CO)C[C@@H]2C)cc1 | . | . | 7.4 | . | .
O=C(Nc1ccc(S(=O)(=O)Nc2ncccn2)cc1)c1ccccc1NS(=O)(=O)c1ccc(F)cc1 | -2.3 | -3.1 | -4.7 | -0.4 | .
Cc1nnc(N2CCCC(C(=O)NCc3cccc(F)c3)C2)c2nn(-c3ccccc3)c(C)c12 (configuration not stated) | -3.0 | -5.0 | 1.7 | 21.3 | .
C[C@@H]1CCCCO[C@@H](CN(C)S(=O)(=O)c2cn(C)cn2)[C@@H](C)CN([C@H](C)CO)C(=O)c2cc(NS(=O)(=O)c3ccccc3)ccc2O1 | . | . | -10.2 | . | .
CC(C)C#Cc1ccc2c(c1)O[C@@H](CN(C)Cc1ccncc1)[C@H](C)CN([C@@H](C)CO)S2(=O)=O | . | . | -2.1 | . | .
CN(C)C(=O)C[C@H]1C=C[C@@H](NC(=O)C2CC2)[C@H](CO)O1 | . | . | 5.5 | . | .
O=C(CSc1ccc(-c2cccnc2)nn1)c1ccc([N+](=O)[O-])cc1 | -2.3 | 3.1 | -1.0 | -1.1 | .
Cc1ccc(S(=O)(=O)/N=C2\C=C(NS(=O)(=O)c3ccccc3)C(=O)c3ccccc32)c(C)c1 | -2.3 | 7.2 | 8.0 | . | .
COCc1cn(CC[C@@H]2CC[C@@H](NC(=O)c3ccncc3)[C@@H](CO)O2)nn1 | . | . | 0.8 | . | .

Source: PubChem BioAssay
